The results in this text go back to ChEMBL document CHEMBL1177725, “6-(3,4-dichlorophenyl)-1-[(methyloxy)methyl]-3-azabicyclo[4.1.0]heptane: a new potent and selective triple reuptake inhibitor” (J Med Chem, 2010).

SMILES strings stand for the structures. Activity calls are given as the source filed them. The rule behind the calls is not given here.

Data set [1] concerns Mus musculus. Nature of the data set: Potentiation of 5-hydroxytryptophan-induced stereotypic behavior in mouse at 10 mg/kg, po administered 2 hrs before 5-hydroxytryptophan challenge measured for 30 mins. Type of data set: functional, organism-based. More on the design: dose 10 mg/kg. Put shortly:
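Mice were dosed orally at 3, 10 or 30 mg/kg 120 min before an ip injection of 5-HTP (100 mg/kg). Each mouse was then placed alone in a perspex box, and 5-HTP-induced stereotyped behaviour was assessed.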

Data set [2] concerns the target Sodium-dependent noradrenaline transporter (Homo sapiens, UniProt P23975). Nature of the data set: Displacement of [N-methyl-3H]nisoxetine from human recombinant NET expressed in pig LLCPK cells after 2 hrs by liquid scintillation counting. Type of data set: cell-based.
A further data set has as its target T1, Cytochrome P450 1A2 (Homo sapiens, UniProt P05177).
T1 sequence (P05177 whole entry): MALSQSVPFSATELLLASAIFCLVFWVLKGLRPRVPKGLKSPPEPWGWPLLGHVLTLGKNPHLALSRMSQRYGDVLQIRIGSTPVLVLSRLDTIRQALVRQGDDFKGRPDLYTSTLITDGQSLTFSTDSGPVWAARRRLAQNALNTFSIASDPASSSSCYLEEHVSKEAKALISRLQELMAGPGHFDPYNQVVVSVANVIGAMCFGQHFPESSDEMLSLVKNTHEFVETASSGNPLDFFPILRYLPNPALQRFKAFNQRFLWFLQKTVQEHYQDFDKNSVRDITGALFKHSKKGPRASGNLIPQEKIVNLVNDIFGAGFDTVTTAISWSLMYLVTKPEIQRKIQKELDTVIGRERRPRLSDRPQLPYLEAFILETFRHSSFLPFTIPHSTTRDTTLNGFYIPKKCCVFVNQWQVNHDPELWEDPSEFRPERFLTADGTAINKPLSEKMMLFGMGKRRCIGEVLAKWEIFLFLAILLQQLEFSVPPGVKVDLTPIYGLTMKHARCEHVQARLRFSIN
Nature of the data set: Inhibition of human CYP1A2 after 10 mins. It is filed as ADME. Put shortly:
(§1)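 Recombinant human CYP bactosomes (0.1 mg/mL) were pre-incubated 10 min at 37 °C in 50 mM phosphate pH 7.4 with compound (0.1–10 μM) and a fluorogenic substrate. Substrates: ethoxyresorufin 0.5 μM (1A2), FCA 50 μM (2C9), BMC 10 μM (2C19), MMC 10 μM (2D6), DEF 1 μM or 7-BQ 25 μM (3A4). Adding an NADPH-regenerating system started the reaction, and metabolite fluorescence was read over 10 min. The IC50 came from rate as percent of control; miconazole served as positive control, with triplicates.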

Data set [3] has as its target Sodium-dependent serotonin transporter (Homo sapiens, UniProt P31645). The experiment in a line: Displacement of [N-methyl-3H]citalopram from human recombinant SERT expressed in pig LLCPK cells after 2 hrs by liquid scintillation counting. Type of data set: cell-based.
The next data set addresses Cytochrome P450 2C19 (Homo sapiens, UniProt P33261). Nature of the data set: Inhibition of human CYP2C19 after 10 mins. It is filed as ADME. Put shortly: as §1
The next data set deals with Cytochrome P450 2C9 (Homo sapiens, UniProt P11712). The experiment in a line: Inhibition of human CYP2C9 after 10 mins. Type of data set: ADME. The method, boiled down:
as §1

A further data set addresses Cytochrome P450 2D6 (Homo sapiens, UniProt P10635). The experiment in a line: Inhibition of human CYP2D6 after 10 mins. It is filed as ADME. Put shortly:
as §1

For data set [4], the target named is Sodium-dependent dopamine transporter (Homo sapiens, UniProt Q01959). Nature of the data set: Displacement of [N-methyl-3H]WIN-35428 from human recombinant DAT expressed in pig LLCPK cells after 2 hrs by liquid scintillation counting. It is filed as cell-based.
Another data set deals with Cytochrome P450 3A4 (Homo sapiens, UniProt P08684). The experiment in a line: Inhibition of human CYP3A4 after 10 mins. It is filed as ADME. The method, boiled down:
as §1

The test system of data set [5] is Liver microsomes. Nature of the data set: Intrinsic clearance in rat liver microsomes assessed per gram of protein at 0.5 uM after 30 mins. Type of data set: ADME, Microsome. Particulars: 0.5 h. Put shortly:
(§2)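 Compound at 0.5 μM with liver microsomes (0.5 mg protein/mL) in 50 mM phosphate pH 7.4 at 37 °C, started with NADPH. Samples at 0, 3, 6, 9, 15 and 30 min were quenched in acetonitrile and analysed by HPLC-MS/MS. Cli came from the first-order elimination constant, scaled assuming 52.5 mg microsomal protein/g.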

For data set [6], the system named is Liver microsomes. Nature of the data set: Intrinsic clearance in human liver microsomes assessed per gram of protein at 0.5 uM after 30 mins. It is filed as ADME, Microsome. As to conditions: 0.5 h. Put shortly: as §2
In data set [7] the test system is Rattus norvegicus. Nature of the data set: Increase of extracellular norepinephrine level in CD rat medial prefrontal cortex at 3 mg/kg, ip measured up to 180 mins by microdialysis method. It is filed as functional, organism-based. On the set-up: dose 3 mg/kg. Put shortly: (§3)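 Probes of 2 or 4 mm were perfused with artificial CSF at 1.1 μL/min for 2 h, then dosing was 3 mg/kg ip. Dialysate was collected every 20 min into oxalic acid. NE, DA and 5-HT were measured by HPLC with electrochemical detection and expressed as percent of the mean of three basal samples.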

Data set [8] has as its system Rattus norvegicus. Nature of the data set: Increase of extracellular serotonin level in CD rat medial […] at 3 mg/kg, ip measured up to 180 mins by microdialysis method. More on the design: dose 3 mg/kg. It is filed as functional, organism-based. The method, boiled down:
as §3

Data set [9] deals with Rattus norvegicus. Nature of the data set: Increase of extracellular norepinephrine level in CD rat nucleus accumbens at 3 mg/kg, ip measured up to 180 mins by microdialysis method. Type of data set: functional, organism-based. More on the design: dose 3 mg/kg. The method, boiled down:
as §3

The test system of data set [10] is Rattus norvegicus. Nature of the data set: Increase of extracellular serotonin level in CD rat nucleus accumbens at 3 mg/kg, ip measured up to 180 mins by microdialysis method. Type of data set: functional, organism-based. More on the design: dose 3 mg/kg. Put shortly: as §3
Data set [11] has as its system Mus musculus. The experiment in a line: Antidepressant like activity in mouse assessed as reduction of immobility time at 3 to 30 mg/kg, po administered 2 hrs before test measured during final 4 mins of the 6 mins session by forced swimming test. It is filed as functional, organism-based.
In data set [12] the test system is Rattus norvegicus. The experiment in a line: Increase of extracellular dopamine level in CD rat medial prefrontal cortex at 3 mg/kg, ip measured up to 180 mins by microdialysis method. It is filed as functional, organism-based. More on the design: dose 3 mg/kg. Put shortly: as §3
Data set [13] has as its system Rattus norvegicus. Nature of the data set: Increase of extracellular dopamine level in CD rat nucleus accumbens at 3 mg/kg, ip measured up to 180 mins by microdialysis method. It is filed as functional, organism-based. On the set-up: dose 3 mg/kg. Put shortly:
as §3

In data set [14] the test system is Mus musculus. Nature of the data set: Potentiation of 5-hydroxytryptophan-induced stereotypic behavior in po dosed mouse administered 2 hrs before 5-hydroxytryptophan challenge measured for 30 mins. Type of data set: functional, organism-based. Put shortly:
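Mice got oral drug 120 min before an ip 5-HTP challenge (100 mg/kg), then sat singly in a perspex box for scoring of stereotyped behaviour. Oral doses were 3, 10 and 30 mg/kg.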

Sequence of Cytochrome P450 2D6 (P10635 whole entry): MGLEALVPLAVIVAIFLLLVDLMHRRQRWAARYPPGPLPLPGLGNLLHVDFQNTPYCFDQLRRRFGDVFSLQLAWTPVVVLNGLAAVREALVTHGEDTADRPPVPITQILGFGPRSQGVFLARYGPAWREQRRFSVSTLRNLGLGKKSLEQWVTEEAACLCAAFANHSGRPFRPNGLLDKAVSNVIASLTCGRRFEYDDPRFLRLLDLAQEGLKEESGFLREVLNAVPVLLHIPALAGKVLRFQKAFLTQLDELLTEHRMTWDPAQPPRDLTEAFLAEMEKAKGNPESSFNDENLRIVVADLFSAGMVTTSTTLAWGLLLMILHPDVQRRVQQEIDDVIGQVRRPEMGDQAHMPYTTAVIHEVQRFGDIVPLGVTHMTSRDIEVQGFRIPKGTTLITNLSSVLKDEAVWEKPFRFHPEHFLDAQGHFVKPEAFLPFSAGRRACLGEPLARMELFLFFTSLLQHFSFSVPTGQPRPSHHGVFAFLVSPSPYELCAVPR
Sequence of Cytochrome P450 2C19 (P33261 whole entry): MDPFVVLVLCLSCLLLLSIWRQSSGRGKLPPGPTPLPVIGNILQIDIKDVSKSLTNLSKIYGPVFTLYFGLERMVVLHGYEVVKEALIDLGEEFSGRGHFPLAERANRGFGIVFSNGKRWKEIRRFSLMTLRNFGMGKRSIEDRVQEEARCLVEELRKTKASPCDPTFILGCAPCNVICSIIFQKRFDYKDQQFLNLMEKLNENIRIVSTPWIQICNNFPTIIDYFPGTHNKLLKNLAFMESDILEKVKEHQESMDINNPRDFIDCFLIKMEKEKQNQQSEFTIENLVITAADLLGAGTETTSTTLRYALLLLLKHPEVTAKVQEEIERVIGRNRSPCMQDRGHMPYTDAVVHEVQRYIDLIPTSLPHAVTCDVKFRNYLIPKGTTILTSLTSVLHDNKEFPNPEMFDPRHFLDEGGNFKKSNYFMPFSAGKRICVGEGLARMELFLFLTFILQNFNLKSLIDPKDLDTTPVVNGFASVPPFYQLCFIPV
Sequence of Cytochrome P450 2C9 (P11712 whole entry): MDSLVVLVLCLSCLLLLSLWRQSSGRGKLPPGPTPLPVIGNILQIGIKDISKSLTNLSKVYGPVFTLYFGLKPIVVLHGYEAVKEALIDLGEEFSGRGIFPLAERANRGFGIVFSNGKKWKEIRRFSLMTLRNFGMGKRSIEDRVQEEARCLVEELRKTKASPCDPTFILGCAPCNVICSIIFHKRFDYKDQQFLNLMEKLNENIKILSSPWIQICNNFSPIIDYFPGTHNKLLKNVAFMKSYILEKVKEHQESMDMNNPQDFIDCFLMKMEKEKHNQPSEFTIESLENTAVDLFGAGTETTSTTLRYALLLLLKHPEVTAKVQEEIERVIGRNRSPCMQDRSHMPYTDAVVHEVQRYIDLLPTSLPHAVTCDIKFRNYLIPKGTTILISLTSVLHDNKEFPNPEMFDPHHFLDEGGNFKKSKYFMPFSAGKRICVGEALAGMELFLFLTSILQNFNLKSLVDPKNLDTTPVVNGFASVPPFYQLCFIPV
Sequence of Sodium-dependent dopamine transporter (Q01959 whole entry): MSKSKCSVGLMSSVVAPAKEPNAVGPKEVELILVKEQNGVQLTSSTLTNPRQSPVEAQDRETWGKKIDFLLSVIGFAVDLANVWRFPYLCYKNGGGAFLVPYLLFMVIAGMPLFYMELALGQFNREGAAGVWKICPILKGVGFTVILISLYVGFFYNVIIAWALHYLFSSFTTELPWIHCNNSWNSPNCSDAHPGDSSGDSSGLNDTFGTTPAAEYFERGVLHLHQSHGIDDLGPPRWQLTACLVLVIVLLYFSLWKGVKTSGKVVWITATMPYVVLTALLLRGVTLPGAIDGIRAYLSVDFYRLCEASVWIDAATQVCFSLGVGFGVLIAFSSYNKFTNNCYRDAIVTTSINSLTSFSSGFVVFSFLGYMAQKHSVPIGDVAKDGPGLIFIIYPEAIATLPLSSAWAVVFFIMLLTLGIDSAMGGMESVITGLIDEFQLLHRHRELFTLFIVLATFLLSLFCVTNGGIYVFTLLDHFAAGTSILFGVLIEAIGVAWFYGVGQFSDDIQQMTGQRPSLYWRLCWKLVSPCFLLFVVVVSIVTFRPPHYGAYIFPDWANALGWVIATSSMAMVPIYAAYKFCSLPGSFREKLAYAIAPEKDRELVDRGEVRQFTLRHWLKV
Sequence of Sodium-dependent noradrenaline transporter (P23975 whole entry): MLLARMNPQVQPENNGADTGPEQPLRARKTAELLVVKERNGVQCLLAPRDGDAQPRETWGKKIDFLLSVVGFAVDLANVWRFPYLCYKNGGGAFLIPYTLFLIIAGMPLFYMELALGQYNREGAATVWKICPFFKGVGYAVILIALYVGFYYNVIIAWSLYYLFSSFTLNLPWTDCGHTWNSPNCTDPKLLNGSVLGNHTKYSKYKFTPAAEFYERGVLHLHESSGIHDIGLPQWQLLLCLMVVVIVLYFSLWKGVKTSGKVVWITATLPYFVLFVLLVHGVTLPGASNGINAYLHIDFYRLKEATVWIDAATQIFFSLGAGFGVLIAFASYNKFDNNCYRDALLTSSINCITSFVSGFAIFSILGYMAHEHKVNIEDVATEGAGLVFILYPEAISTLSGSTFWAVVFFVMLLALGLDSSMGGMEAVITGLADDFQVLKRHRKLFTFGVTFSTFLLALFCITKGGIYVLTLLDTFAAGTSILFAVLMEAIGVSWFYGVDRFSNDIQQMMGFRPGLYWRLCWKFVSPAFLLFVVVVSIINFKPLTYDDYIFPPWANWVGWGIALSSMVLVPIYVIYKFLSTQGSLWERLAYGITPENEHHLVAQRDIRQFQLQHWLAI
Sequence of Cytochrome P450 3A4 (P08684 whole entry): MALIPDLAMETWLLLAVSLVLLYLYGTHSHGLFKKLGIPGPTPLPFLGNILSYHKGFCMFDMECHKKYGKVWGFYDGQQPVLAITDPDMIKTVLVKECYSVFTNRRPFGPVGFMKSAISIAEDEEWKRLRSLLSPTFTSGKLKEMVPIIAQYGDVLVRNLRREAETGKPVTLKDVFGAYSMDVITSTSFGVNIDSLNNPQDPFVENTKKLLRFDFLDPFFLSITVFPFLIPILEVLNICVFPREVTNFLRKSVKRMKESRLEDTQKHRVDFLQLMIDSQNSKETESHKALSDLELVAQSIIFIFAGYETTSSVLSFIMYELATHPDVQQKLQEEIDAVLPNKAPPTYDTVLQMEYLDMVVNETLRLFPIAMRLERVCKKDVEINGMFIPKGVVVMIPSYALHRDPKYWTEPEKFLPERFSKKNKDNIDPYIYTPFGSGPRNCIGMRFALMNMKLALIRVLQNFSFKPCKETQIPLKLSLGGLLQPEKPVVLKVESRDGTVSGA
Sequence of Sodium-dependent serotonin transporter (P31645 whole entry): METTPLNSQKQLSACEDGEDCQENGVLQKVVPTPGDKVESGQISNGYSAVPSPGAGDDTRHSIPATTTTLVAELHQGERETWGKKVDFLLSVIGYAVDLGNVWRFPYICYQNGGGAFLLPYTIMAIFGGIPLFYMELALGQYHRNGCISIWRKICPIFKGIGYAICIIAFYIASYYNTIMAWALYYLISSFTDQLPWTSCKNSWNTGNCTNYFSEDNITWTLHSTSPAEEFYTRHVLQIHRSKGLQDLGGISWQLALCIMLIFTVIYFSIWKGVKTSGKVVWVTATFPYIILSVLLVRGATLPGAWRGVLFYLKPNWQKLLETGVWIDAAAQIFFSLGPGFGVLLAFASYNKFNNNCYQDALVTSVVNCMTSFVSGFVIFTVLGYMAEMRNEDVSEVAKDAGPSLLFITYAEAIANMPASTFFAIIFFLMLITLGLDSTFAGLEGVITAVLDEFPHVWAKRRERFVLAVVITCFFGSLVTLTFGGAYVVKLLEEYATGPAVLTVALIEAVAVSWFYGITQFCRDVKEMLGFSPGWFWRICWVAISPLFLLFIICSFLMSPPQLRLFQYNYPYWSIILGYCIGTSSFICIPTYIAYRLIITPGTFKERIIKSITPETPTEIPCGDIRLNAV

On to `CN(C)CCCC1(c2ccc(F)cc2)OCc2cc(C#N)ccc21` (configuration not stated), for which, in the data set on Mus musculus [1], the result was Active.
Take `C=CCC(OC)[C@]12CNCC[C@]1(c1ccc(Cl)c(Cl)c1)C2` (mixture of isomers; form 1) [6-(3,4-DICHLOROPHENYL)-1-[1-(METHYLOXY)-3-BUTEN-1-YL]-3-AZABICYCLO[4.1.0]HEPTANE (DIASTEREOMERIC MIX)]: the figures for the Ki in data set [2], in data set [3] and in data set [4] were 1 nM, 0.126 nM and 1.26 nM, respectively. In addition, the IC50 against Cytochrome P450 1A2, at Cytochrome P450 2C19, at Cytochrome P450 2C9, at Cytochrome P450 2D6 and against Cytochrome P450 3A4 was 3000 nM in each case.
For the compound `COC[C@@]12CNCC[C@]1(c1ccc(Cl)c(Cl)c1)C2` (racemic) [GSK1360707], the figures for the Ki in data set [2], in [3] and in [4] were 12.6 nM, 1.58 nM and 25.1 nM, respectively. Further, the IC50 on Cytochrome P450 1A2 worked out at 10000 nM; on Cytochrome P450 2C19, 10000 nM; at Cytochrome P450 2C9, 10000 nM; at Cytochrome P450 2D6, 3000 nM; against Cytochrome P450 3A4, 10000 nM.
For the compound `COC[C@@]12CCNC[C@]1(c1ccc(Cl)c(Cl)c1)C2` (racemic) [RAC-1-(3,4-DICHLOROPHENYL)-6-(METHOXYMETHYL)-2-AZABICYCLO[4.1.0]HEPTANE (ENANTIOMERS)], the results for the Ki in data set [2], in data set [3] and in data set [4] were 200 nM, 31.6 nM and 126 nM, respectively. Further, the figures for the CL in the data set on Liver microsomes [5] and in the data set with Liver microsomes [6] were 1.8 mL/min/g and 1.4 mL/min/g, respectively.
`COC[C@@]12CNCC[C@]1(c1ccc(Cl)c(Cl)c1)C2` (relative stereo; 17): the outcome in the data set with Rattus norvegicus [7], in the data set on Rattus norvegicus [8], with Rattus norvegicus [9], with Rattus norvegicus [10], in the data set on Mus musculus [11] and with Rattus norvegicus [12] was Active. Besides, the outcome in the data set on Rattus norvegicus [13] was Active. The Activity entry with Mus musculus [14] is “Dose-dependent effect”.
For the compound `COC[C@@]12CNCC[C@]1(c1ccc(Cl)c(Cl)c1)C2` (relative stereo; 18) [GSK1360707], the Ki is 126 nM in data set [2], 20 nM in [3] and 100 nM in data set [4]. The results for the CL with Liver microsomes [5] and in the data set on Liver microsomes [6] were 1.8 mL/min/g and 1.4 mL/min/g, respectively. Further, the IC50 was determined as 10000 nM against Cytochrome P450 1A2; 10000 nM against Cytochrome P450 2C19; 10000 nM on Cytochrome P450 2C9; 3000 nM at Cytochrome P450 2D6; 10000 nM against Cytochrome P450 3A4.
In the case of `COC[C@@]12CCNC[C@]1(c1ccc(Cl)c(Cl)c1)C2` (single isomer, unassigned) [RAC-1-(3,4-DICHLOROPHENYL)-6-(METHOXYMETHYL)-2-AZABICYCLO[4.1.0]HEPTANE (ENANTIOMERS)], the Ki in data set [2] was 1000 nM; in [3], 158 nM; in [4], 631 nM.
On the same counts, the results for `COC[C@@]12CNCC[C@]1(c1ccc3ccccc3c1)C2` (single isomer, unassigned; 27) [1-(METHOXYMETHYL)-6-(NAPHTHALEN-2-YL)-3-AZABICYCLO[4.1.0]HEPTANE (ENANTIOMERIC MIX)] are 39.8 nM, 1 nM and 100 nM.
Regarding `COC[C@@]12CNCC[C@]1(c1ccc3ccccc3c1)C2` (single isomer, unassigned; 28) [1-(METHOXYMETHYL)-6-(NAPHTHALEN-2-YL)-3-AZABICYCLO[4.1.0]HEPTANE (ENANTIOMERIC MIX)], the Ki in [2] is 10 nM; in data set [3], 0.126 nM; in data set [4] it was 12.6 nM. For the same compound, the results for the CL in the data set with Liver microsomes [5] and with Liver microsomes [6] were 17 mL/min/g and 1.2 mL/min/g, respectively. Besides, the IC50 against Cytochrome P450 1A2, at Cytochrome P450 2C19, at Cytochrome P450 2C9, at Cytochrome P450 2D6 and at Cytochrome P450 3A4 was 8000 nM in each case.
As for `Clc1ccc([C@]23CCN4CC[C@]2(C4)C3)cc1Cl` (single isomer, unassigned; 49) [3-(3,4-DICHLORO-PHENYL)-6-AZA-TRICYCLO[4.2.1.0*1,3*]NONANE (STRUCTURAL MIX)], the Ki in data set [2] was 63.1 nM; in data set [3] it was 1.58 nM; in data set [4], 79.4 nM.
Take `Clc1ccc([C@]23CCN4CC[C@]2(C4)C3)cc1Cl` (single isomer, unassigned; 50) [3-(3,4-DICHLORO-PHENYL)-6-AZA-TRICYCLO[4.2.1.0*1,3*]NONANE (STRUCTURAL MIX)]: the Ki in [2] was 794 nM; in data set [3] it was 31.6 nM; in [4], 251 nM.

The term Ki denotes the equilibrium dissociation constant of an inhibitor or competing ligand from its target. For orientation: IC50 means the concentration that gives 50% inhibition. The low end stands for greater potency in that assay, the high end for weaker potency in that assay.
